Screening data deposited in PubChem BioAssay by several laboratories.
This is a sample that favours compounds with a hit; in the whole collection about 1.2% have one here.
Fh CTSL1 inh: cathepsin L1 inhibition, PFM18AAP counter-screen | recombinant F. hepatica cathepsin L1, Z-Leu-Arg-MCA fluorescence | inhibition, % at 5.96 µM | 300,000 tested, 0.49% active | AID 1906;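 active = inhibition above the mean of all tested compounds plus 3 SD, set per screening campaign, cut at about 17% in these data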;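 note: 0% = plate median of test compound wells and 100% = 1 µM Z-Phe-Ala-diazomethylketone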
TDP2 absorb: blocks human TDP2 phosphodiesterase activity | 370,000 tested, 0.34% active | inhibition, % at 12.8 µM | O95551 | recombinant TDP2, T5PNP hydrolysis, p-nitrophenol absorbance 415 nm;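 active = inhibition above the mean of all tested compounds plus 3 SD, set per campaign, cut at about 25% in these data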;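 note: 0% = DMSO with enzyme and 100% = buffer with substrate but no TDP2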
Target sequence (O95551 whole entry, looked up): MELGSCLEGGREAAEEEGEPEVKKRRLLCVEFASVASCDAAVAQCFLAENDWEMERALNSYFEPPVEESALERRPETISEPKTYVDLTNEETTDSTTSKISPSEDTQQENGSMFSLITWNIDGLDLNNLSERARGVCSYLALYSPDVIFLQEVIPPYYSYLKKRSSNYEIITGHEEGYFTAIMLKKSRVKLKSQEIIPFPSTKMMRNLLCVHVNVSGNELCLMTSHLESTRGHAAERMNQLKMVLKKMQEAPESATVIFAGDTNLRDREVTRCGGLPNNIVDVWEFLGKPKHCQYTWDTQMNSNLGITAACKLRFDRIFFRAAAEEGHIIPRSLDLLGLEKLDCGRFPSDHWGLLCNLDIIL
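Test system: human TDP2 enzyme; Input: 120 nM TDP2 per well; Buffer or medium: Mg2+-containing Tris-HCl buffer, pH 7.5; Reagent: 5 mM T5PNP; Dosing: 12.8 µM single point, 1% DMSO; Incubation: reaction 2 h, 37 °C; Detection: p-Nitrophenol epi absorbance; Read-out: % inhibition relative to enzyme-containing and enzyme-free wells; Replicates: single well per compound.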
NSD2 HMT inh: blocks human histone methyltransferase NSD2. O96028. NSD2 peptide methylation, AlphaScreen, 120 min. inhibition, % at 12.5 µM. 310,000 tested, 0.54% active. AID 743445; in the data active = inhibition above about 50%
UBC9 SUMO inh: SUMOylation inhibition; P63279; HTRF SUMOylation assay, SAE1/SAE2 + UBC9, in vitro; inhibition, % at 35 µM; 290,000 tested, 0.36% active; AID 2006; in the data active = inhibition above about 50%, passing the limit was not always enough
Target sequence (P63279 whole entry, looked up): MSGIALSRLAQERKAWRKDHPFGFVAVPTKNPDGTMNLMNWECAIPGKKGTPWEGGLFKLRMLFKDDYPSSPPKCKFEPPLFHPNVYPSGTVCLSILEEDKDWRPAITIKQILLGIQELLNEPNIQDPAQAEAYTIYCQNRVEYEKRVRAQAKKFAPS
TDP2 inh conf: human TDP2 inhibition, confirmation. shares compounds with TDP2 absorb. recombinant human TDP2, absorbance read-out. inhibition, % at 12.8 µM. 1,100 tested, 22% active; in the data active = inhibition above about 25%;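 note: 0% = vehicle with enzyme and 100% = no enzyme buffer only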
* = called active by the depositor; · = not tested or not shown.

SMILES | Fh CTSL1 inh | TDP2 absorb | NSD2 HMT inh | UBC9 SUMO inh | others
O=C(O)c1c2c(nc3ccccc13)/C(=C/c1ccc(OC(F)F)cc1)CCC2 | 4 | 1 | -2 | 18
COc1ccc(S(=O)(=O)N2CCC(C(=O)NCc3ccncc3)CC2)cc1 | 2 | 26* | -4 | · | TDP2 inh conf=1
O=c1[nH]c(=O)n(C(c2ccccc2)c2ccccc2)cc1Br | 0 | 13 | -4 | 5
COc1cccc(-c2cc(=O)[nH][nH]2)c1 | 1 | 77* | 34 | 40 | TDP2 inh conf=0
Cc1ccc(NC(=O)[C@@H](Cc2ccccc2)NC(=O)[C@H]2O[C@@H](n3ccc(=O)[nH]c3=O)[C@H](O)[C@@H]2O)cc1C | · | 6 | -1 | ·
CC1=CC2(O)OCCN(CCO)C2=CC1=O (configuration not stated) | -5 | 32* | 14 | 52 | TDP2 inh conf=9
CC(C)Oc1ccc(S(=O)(=O)N2CCOCC2)cc1NC(=O)Cc1c(F)cccc1Cl | 4 | 29* | 1 | · | TDP2 inh conf=0
CCOC(=O)[C@]12CCCC=C1N(CCC1=CCCCC1)C(=O)[C@H](CC(=O)N1CCCC1)C2 | · | 1 | 2 | ·
CCOC(=O)/C=C/C(=O)Nc1ccc(S(=O)(=O)N2CCCCCC2)cc1 | 31* | 2 | 3 | 12
N#Cc1cc([N+](=O)[O-])ccc1Oc1ccc(-c2nnco2)cc1 | 2 | 0 | -2 | 14
Cc1cncc(NCc2ccc3c(c2)OCO3)n1 | · | 7 | 10 | ·
COc1ccccc1OCCn1cc(/C=C(\C#N)C(=O)NCc2ccco2)c2ccccc21 | 7 | 103* | -1 | 6 | TDP2 inh conf=0
O=C1NC(c2ccccc2Cl)=N/C1=C/c1ccco1 | 1 | 6 | 2 | 14
O=C(COC(=O)c1ccc([N+](=O)[O-])s1)Nc1ccc(F)cc1 | · | 47* | · | · | TDP2 inh conf=31*
COc1ccc(/C=C2/C(=O)N(Cc3ccccc3)N=C2C)cc1 | 0 | 71* | 3 | 13 | TDP2 inh conf=14
CCc1nnc(N/N=C/c2ccc(N3CCC(C)CC3)c([N+](=O)[O-])c2)n1N | -7 | 68* | · | 3 | TDP2 inh conf=12
COc1ccc2nc3ccccc3nc2c1N | -7 | 39* | 41 | 93 | TDP2 inh conf=8
CC1=C(C(=O)N(C(C)C)C(C)C)CC(CC(=O)NCc2cccc3ccccc23)C(=O)N1CCC1=CCCCC1 (configuration not stated) | · | -12 | · | ·
CCCS(=O)(=O)NC(=O)C1(C)CCN(C(=O)c2cc(F)cc(F)c2)C1 (configuration not stated) | · | 4 | 0 | ·
CCC(CC)C(C(=O)NCc1ccccc1)N1CCN(CCN2CCOCC2)CC1 (configuration not stated) | · | 3 | · | ·
Cc1ccc(/C([O-])=C(/C(=S)NCc2ccccc2)[n+]2cccc(CO)c2)cc1[N+](=O)[O-] | · | 26* | 2 | 27 | TDP2 inh conf=1
Cc1ccccc1NC(=O)CN1C(=O)S/C(=C\c2ccc(-c3cc(C(=O)O)ccc3C)o2)C1=O | · | 2 | 14 | ·
CCOC(=O)C1CN(S(=O)(=O)c2ccccc2)CCN1S(=O)(=O)c1ccccc1 (configuration not stated) | 3 | -8 | -2 | -13
Brc1ccccc1OCCN1CCOCC1 | -4 | 26* | -3 | -2 | TDP2 inh conf=3
Cc1nonc1NC(=O)CSc1nc(CCC2CCCC2)nc2ccccc12 | -7 | 25* | 0 | -33 | TDP2 inh conf=0
SMILES | Fh CTSL1 inh | TDP2 absorb | NSD2 HMT inh | UBC9 SUMO inh | others
CC1c2cc3c(cc2CCN1C(=O)c1cccc(F)c1)OCCCO3 (configuration not stated) | 2 | 4 | 0 | 16
Cc1c(Br)cc(C(=O)O)c(C)c1C | -2 | -4 | -3 | 8
Cc1[nH]c2c(ccc3cccnc32)c1C | -4 | -17 | 5 | 43
Nc1c(S(=O)(=O)c2cccs2)c2nc3ccccc3nc2n1Cc1ccccc1 | 3 | 44* | 4 | 14 | TDP2 inh conf=4
O=C(NC(N1CCOCC1)C(Cl)(Cl)Cl)c1ccccc1Cl (configuration not stated) | 2 | 27* | -5 | -2 | TDP2 inh conf=8
COc1ccc(OC)c(CCNC(=O)CN2C(=O)CCSc3ccccc32)c1 | -4 | 26* | -1 | 13 | TDP2 inh conf=2
COC(=O)[C@]12C[C@H](CC(=O)NCc3cccc(C(F)(F)F)c3)C(=O)N(CCc3ccc(OC)c(OC)c3)C1=C[C@H](C(C)C)O[C@@H]2C1CC1 | · | -2 | · | ·
O=C(NCc1ccc(F)cc1)C1CC(=O)N(Cc2ccco2)C1 (configuration not stated) | 1 | 25* | · | -10 | TDP2 inh conf=-6
CC(C)c1ccc(NC(=O)/C(C#N)=C/c2ccncc2)cc1 | 1 | 24* | 1 | -6 | TDP2 inh conf=5
Cn1nc(C(C)(C)C)cc1C(=O)N1CCC(C)(C(=O)NS(=O)(=O)C2CC2)C1 (configuration not stated) | · | · | -3 | ·
COc1ccc(CC(=O)OC(C)C(=O)NCc2ccc3c(c2)OCO3)cc1OC (configuration not stated) | -4 | 44* | 0 | · | TDP2 inh conf=3
O=C(O)CNS(=O)(=O)c1ccc2c3c(cccc13)C(=O)N2 | · | 11 | 5 | 38
COc1ccc(OC)c2c1C(=O)c1ccccc1C2=O | -2 | 56* | -2 | 50* | TDP2 inh conf=7
COC(=O)c1cc2c(c3c4cc(F)ccc4n(S(=O)(=O)c4ccccc4)c13)C(=O)N(Cc1ccccc1)C2 | · | 3 | -3 | ·
Cc1cc(C2C(C#N)=C(N)OC3=C2C(=O)CCC3)c(C)s1 (configuration not stated) | 2 | 1 | 6 | 1
CCc1cc(SC#N)cc(C)c1N | -3 | 32* | · | -3 | TDP2 inh conf=5
COc1ccc(OCC(=O)N/N=C2\CCCCc3ccccc32)cc1 | 1 | -8 | 3 | 2
Cc1nn(-c2ccccc2)c2c1C(c1ccccc1)C(C#N)=C(N)O2 (configuration not stated) | -1 | 40* | 0 | 7 | TDP2 inh conf=11
Cc1c(CN(C)C)c2c(n1C)C(=O)c1ccc(Br)cc1-2 | 2 | 3 | 14 | -8
COc1cc(C)c(C(=O)Oc2cc(C)c(C(=O)O)c(O)c2)c(O)c1 | -1 | 8 | · | 13
Cc1ccc(C(=O)CCS(=O)(=O)c2ccc(Br)cc2)cc1 | 5 | 7 | -1 | 6
CC1(C)CC(=O)C=C(Nc2ccc(C(=O)O)cc2)C1 | 1 | 3 | -1 | 23
CCOC(=O)C1CCCN(C2=C(NS(=O)(=O)c3ccc(Br)cc3)C(=O)c3ccccc3C2=O)C1 (configuration not stated) | 7 | 43* | 46 | 34 | TDP2 inh conf=13
O=C(CNCCN1CCOCC1)Nc1ccccc1Sc1ccccc1 | 1 | 28* | 2 | 19 | TDP2 inh conf=14
Cc1cc(C(=O)CSc2nc(N)cc(N)n2)c(C)n1C1CC1 | 0 | -3 | 5 | 51*
O=[N+]([O-])c1ccc2c(c1)nnn2-c1ccccc1 | 3 | 24* | 2 | 16 | TDP2 inh conf=5
CC1(C)Cc2cccc(OC(=O)NCCc3ccc(F)cc3)c2O1 | · | -2 | · | ·
COC(=O)[C@]12C[C@H](CC(=O)N3CCSCC3)C(=O)N(CCC3=CCCCC3)C1=C[C@H](C1CCCC1)O[C@@H]2C | · | 0 | · | ·
